For nine compounds, Ki results are on record in ChEMBL document CHEMBL1141162, “Inhibition of carboxylesterases by benzil (diphenylethane-1,2-dione) and heterocyclic analogues is dependent upon the aromaticity of the ring and the flexibility of the dione moiety” (J Med Chem, 2005).

The target in one experiment is Acetylcholinesterase (Homo sapiens, UniProt P22303). The experiment in a line: Inhibition of 1 mM acetylthiocholine (AcTCh) binding to human Acetylcholinesterase. The method in brief: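 Human acetylcholinesterase from a commercial supplier, assayed with 1 mM acetylthiocholine as substrate.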
For the next experiment, the target named is T1, Cocaine esterase (Homo sapiens, UniProt O00748).
T1 sequence (O00748 whole entry): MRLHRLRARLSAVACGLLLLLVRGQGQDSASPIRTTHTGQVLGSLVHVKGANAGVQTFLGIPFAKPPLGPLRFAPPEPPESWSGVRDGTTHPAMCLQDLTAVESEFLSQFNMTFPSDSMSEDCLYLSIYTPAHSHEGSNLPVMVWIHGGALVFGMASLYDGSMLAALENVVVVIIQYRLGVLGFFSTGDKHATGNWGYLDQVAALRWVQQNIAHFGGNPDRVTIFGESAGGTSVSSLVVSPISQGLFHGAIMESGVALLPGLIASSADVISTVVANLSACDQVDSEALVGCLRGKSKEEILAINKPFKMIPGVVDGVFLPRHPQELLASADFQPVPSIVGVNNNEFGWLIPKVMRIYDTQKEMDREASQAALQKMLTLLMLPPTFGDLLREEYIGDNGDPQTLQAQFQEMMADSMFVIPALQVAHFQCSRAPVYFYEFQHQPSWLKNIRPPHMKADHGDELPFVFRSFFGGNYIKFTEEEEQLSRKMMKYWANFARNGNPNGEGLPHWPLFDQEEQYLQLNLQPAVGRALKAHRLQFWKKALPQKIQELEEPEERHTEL
The experiment in a line: Inhibition constant against human intestinal carboxylesterase (hiCE) expressed in Sf21 cells using 3 mM o-NPA.

In the next experiment the target is T2, Liver carboxylesterase 1 (Homo sapiens, UniProt P23141).
T2 sequence (P23141 whole entry): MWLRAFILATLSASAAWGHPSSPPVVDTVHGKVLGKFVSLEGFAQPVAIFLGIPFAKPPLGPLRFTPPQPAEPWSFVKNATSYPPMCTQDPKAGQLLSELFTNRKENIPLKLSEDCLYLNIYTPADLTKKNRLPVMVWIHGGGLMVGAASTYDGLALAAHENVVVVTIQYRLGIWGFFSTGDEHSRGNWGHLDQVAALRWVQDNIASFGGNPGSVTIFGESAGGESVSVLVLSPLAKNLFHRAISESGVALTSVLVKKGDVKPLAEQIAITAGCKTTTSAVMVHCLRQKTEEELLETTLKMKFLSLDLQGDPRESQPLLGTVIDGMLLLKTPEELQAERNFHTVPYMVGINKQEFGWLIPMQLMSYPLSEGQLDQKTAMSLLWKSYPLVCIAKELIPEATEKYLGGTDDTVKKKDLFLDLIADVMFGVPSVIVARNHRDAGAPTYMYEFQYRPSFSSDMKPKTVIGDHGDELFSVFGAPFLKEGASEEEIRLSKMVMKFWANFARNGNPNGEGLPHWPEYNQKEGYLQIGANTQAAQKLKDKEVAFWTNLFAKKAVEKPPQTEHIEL
As to the kind of experiment: Inhibition constant against human liver carboxylesterase (hCE1) expressed in Sf21 cells using 3 mM o-NPA. Type of experiment: cell-based, Oryctolagus cuniculus.

A short description of experiment [1]: Inhibition constant against rabbit liver carboxylesterase (rCE) expressed in Sf21 cells using 3 mM o-NPA. Also on record: species or system Oryctolagus cuniculus.

As a reminder, the Ki is the dissociation constant of the complex between target and ligand, obtained from inhibition or displacement.

Values joined by “and” are separate entries in the source; they are usually repeats but may differ in a detail not shown here. Equal values may be shown once.

Acetylcholinesterase, sequence (P22303 whole entry): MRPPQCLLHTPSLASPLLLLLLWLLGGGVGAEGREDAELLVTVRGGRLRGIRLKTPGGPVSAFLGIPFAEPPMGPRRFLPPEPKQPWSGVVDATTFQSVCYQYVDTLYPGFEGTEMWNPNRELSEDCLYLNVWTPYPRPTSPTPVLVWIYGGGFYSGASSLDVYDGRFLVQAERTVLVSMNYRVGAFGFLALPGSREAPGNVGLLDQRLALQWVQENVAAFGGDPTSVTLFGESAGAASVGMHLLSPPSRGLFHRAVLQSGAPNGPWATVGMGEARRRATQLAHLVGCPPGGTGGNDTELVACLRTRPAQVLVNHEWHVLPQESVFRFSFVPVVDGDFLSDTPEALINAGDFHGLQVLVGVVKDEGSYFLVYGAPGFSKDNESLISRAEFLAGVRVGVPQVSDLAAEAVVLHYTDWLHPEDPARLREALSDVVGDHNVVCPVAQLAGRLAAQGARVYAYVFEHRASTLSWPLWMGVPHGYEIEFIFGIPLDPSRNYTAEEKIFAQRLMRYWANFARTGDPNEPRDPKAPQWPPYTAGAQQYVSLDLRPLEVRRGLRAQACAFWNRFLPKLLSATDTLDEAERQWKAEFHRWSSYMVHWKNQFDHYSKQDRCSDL

For `O=C(C(=O)c1cc(Br)cs1)c1cc(Br)cs1`, the Ki at Acetylcholinesterase was greater than 100000 nM; on Cocaine esterase, 57.3 nM.
For the compound `O=C(C(=O)c1cccs1)c1cccs1`, the Ki on Acetylcholinesterase is greater than 100000 nM; on Cocaine esterase, 1040 nM; at Liver carboxylesterase 1 it was 212 nM and 874 nM.
`O=C(C(=O)c1ccc(Br)s1)c1ccc(Br)s1` showed a Ki on Acetylcholinesterase greater than 100000 nM.
Turning to `O=C(C(=O)c1ccco1)c1ccco1`, the inhibitory constant (Ki) at Acetylcholinesterase was greater than 100000 nM; on Cocaine esterase, 8000 nM; on Liver carboxylesterase 1, 1170 nM and 8480 nM.
In the case of `O=C(C(=O)c1ccc2ccccc2c1)c1ccc2ccccc2c1`, the results for the inhibition constant Ki (in experiment [1]; on Liver carboxylesterase 1) were 1.04 nM and 255 nM, respectively.
For the compound `O=C(c1ccco1)C(O)c1ccco1` (stereo not drawn), the inhibitory constant (Ki) at Acetylcholinesterase, on Cocaine esterase, on Liver carboxylesterase 1 and on Liver carboxylesterase 1 (sf21) was greater than 100000 nM throughout.
As to `O=C(C(=O)c1ccsc1)c1ccsc1`, the inhibitory constant (Ki) at Acetylcholinesterase was greater than 100000 nM; at Cocaine esterase, 6540 nM; on Liver carboxylesterase 1 it was 365 nM and 2410 nM.
Take `O=C(C(=O)c1ccccn1)c1ccccn1`: the Ki on Acetylcholinesterase is greater than 100000 nM; on Liver carboxylesterase 1, 126 nM and 484 nM.
As to `O=C(c1cccs1)C(O)c1cccs1` (stereo not drawn), the Ki on Acetylcholinesterase was greater than 100000 nM; on Cocaine esterase it was 5610 nM; on Liver carboxylesterase 1 it was 1660 nM and 4540 nM.
